Compound activity as filed in PubChem BioAssay.
In the library only some 2.5% were active in any assay of this set; here they are far more common.
bovine MsrA act: activators of bovine methionine sulfoxide reductase A. purified bovine MsrA, absorbance read-out. activation, % at 10.6 µM. 360,000 tested, 0.3% active. AID 602163; in the data active = activation above about 7.5%;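 note: 0% = vehicle and 100% = reference activator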
NR2E3 ag-1: agonists of human nuclear receptor NR2E3; Q9Y5X4; GST-NR2E3/biotin-RetCOR TR-FRET, 1536-well; inhibition of corepressor binding, % at 4.78 µM; 320,000 tested, 0.12% active; AID 2300;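 active = percent inhibition above the cutoff of mean plus 3 SD of all tested compounds, set per screening campaign, cut at about 20% in these data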;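 note: 0% = DMSO wells and 100% = biotin wells as full block of FRET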
Target sequence (Q9Y5X4 whole entry, looked up): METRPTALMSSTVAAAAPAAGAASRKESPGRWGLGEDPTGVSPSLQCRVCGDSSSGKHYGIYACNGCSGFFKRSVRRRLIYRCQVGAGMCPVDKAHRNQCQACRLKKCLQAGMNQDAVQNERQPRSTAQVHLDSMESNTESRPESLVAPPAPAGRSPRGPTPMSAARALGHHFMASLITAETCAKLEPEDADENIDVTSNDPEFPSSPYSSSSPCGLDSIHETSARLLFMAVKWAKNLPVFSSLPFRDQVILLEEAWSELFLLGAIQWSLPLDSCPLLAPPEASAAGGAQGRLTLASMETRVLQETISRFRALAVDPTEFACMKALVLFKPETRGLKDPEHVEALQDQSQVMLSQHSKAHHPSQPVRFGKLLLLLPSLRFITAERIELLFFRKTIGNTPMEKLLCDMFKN
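Format: 1536-well format; test system: GST-NR2E3 and biotin-RetCOR proteins; read-out basis: percent inhibition of TR-FRET ratio; timing: 5 h incubation at 4 °C; detection: time-resolved FRET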
GalR3 antagonist: blocks the human galanin receptor 3; 360,000 tested, 0.44% active; O60755; inhibition, % at 3 µM; HEK293 GalR3-CNG cAMP membrane potential fluorescence; galR3 body fused to GalR1 C-terminus; AID 651719;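 active = inhibition above the screen-wide average plus 3 SD, cut at about 13% in these data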;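 note: forskolin and galanin both at EC90 stimulate the cells; cAMP rise reported by CNG channel membrane potential dye signal; 0% = forskolin plus galanin with DMSO and 100% = forskolin alone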
NadD block: blocks S. aureus nicotinate mononucleotide adenylyltransferase | inhibition, % at 20 µM | purified NadD enzyme, colorimetric absorbance read-out | 360,000 tested, 0.78% active | AID 602399; in the data active = inhibition above about 26%
NR2E3 ag-2: activates human NR2E3 receptor; inhibition of corepressor binding, % at 3.98 µM; CHO-S Gal4-NCOR/VP16-NR2E3 two-hybrid, luciferase; Q9Y5X4; 360,000 tested, 0.35% active;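 active = inhibition above the mean of all tested compounds plus 3 SD, cut at about 70% in these data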;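 note: 0% = DMSO with NR2E3 transfected cells and 100% = cells lacking NR2E3 construct; higher means lower luciferase signal from less NR2E3 corepressor binding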
MsrA inhibitor: inhibitors of bovine MsrA; purified bovine MsrA, absorbance read-out; inhibition, % at 15.5 µM; 360,000 tested, 0.75% active; in the data active = inhibition above about 4.5%;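 note: 0% = vehicle wells with enzyme and 100% = reference inhibitor wells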
NadD inh conf: NadD (S. aureus) inhibition, single concentration confirmation; shares compounds with NadD block; purified S. aureus NadD, colorimetric enzyme assay; inhibition, % at 20 µM; 2,000 tested, 13% active; AID 624309; in the data active = inhibition mostly above about 42%, no sharp cut-off; inactive = mostly below about 42%
* marks the source's active call; other numbers are inactive results; x = not tested or not shown.

SMILES | bovine MsrA act | NR2E3 ag-1 | GalR3 antagonist | NadD block | NR2E3 ag-2 | MsrA inhibitor | NadD inh conf
COc1ccc2nc(N3C(=O)/C(=C/c4ccccc4)NC3=S)sc2c1 | -3 | 0 | 3 | 44* | -12 | -1 | 6
O=C(O)Cc1sc(N/N=C\c2ccccc2)nc1-c1ccccc1 | -5 | 3 | -6 | 47* | -57 | 1 | 55*
CC1(C)CC(=O)C2=C(C1)N(c1ccc(F)cc1)C(N)=C(C#N)C2c1cccs1 (stereo not given) | 2 | -1 | 3 | -3 | -17 | 1 | x
CC(C)(C)c1cc(C(=O)N/N=C/c2ccncc2)n[nH]1 | -4 | 1 | -3 | -4 | -54 | 0 | x
CC(=O)Nc1ccc(NC(=O)c2cc([N+](=O)[O-])cc([N+](=O)[O-])c2)cc1 | -1 | 4 | -4 | 3 | 10 | 0 | x
CNC(=O)NC(=O)C(C)OC(=O)c1c2c(nc3ccccc13)/C(=C/c1cccs1)CC2 (stereo not given) | -3 | 1 | -2 | 33* | -55 | -1 | 20
CN(c1ccccc1)S(=O)(=O)c1ccc(Cl)c(C(=O)Nc2ccc(-c3nc4ccccc4[nH]3)cc2)c1 | -4 | 2 | 0 | 33* | -13 | 4 | 40
CCOC(=O)c1sc2nc(-c3ccco3)c3c(c2c1N)CC(C)(C)OC3 | -4 | 6 | -5 | 32* | -16 | 0 | 10
COc1ccc(C2=NN(c3nc(-c4ccccc4)c(CC(=O)O)s3)C(c3ccco3)C2)cc1 (stereo not given) | -7 | 2 | -4 | 61* | -40 | 1 | 72*
Cc1cc(N2CCN(C(=O)c3ccco3)CC2)n2ncc(-c3ccccc3)c2n1 | -3 | -2 | -2 | 6 | -115 | 2 | x
CC(=O)Nc1ccc(S(=O)(=O)NCCC(=O)NCC2COc3ccccc3O2)cc1 (stereo not given) | -5 | -2 | -3 | 1 | -3 | -1 | x
Cc1ccccc1OCC(=O)NN1C(=O)C2C3C=CC(O3)C2C1=O (stereo not given) | -10 | 4 | 0 | 2 | 1 | 0 | x
Cc1cccc(N2CCN(C(=O)CCCn3c(=S)[nH]c4cc5c(cc4c3=O)OCO5)CC2)c1C | -2 | 0 | -4 | 56* | 3 | 1 | 14
O=C(c1ccc2c(=O)n(Cc3ccco3)c(=S)[nH]c2c1)N1CCN(Cc2ccccc2)CC1 | 0 | -2 | -7 | 56* | -5 | 1 | 36*
COc1ccccc1C=NN=C(NN=Cc1ccccc1OC)NN=Cc1ccccc1OC | 2 | x | -6 | 35* | 1 | 3 | 24
COc1cc(C(=O)Nc2nc(-c3cc(C)ccc3C)c(C)s2)ccc1OCC(=O)Nc1ccc(F)cc1 | -5 | 3 | -4 | 33* | -31 | -1 | 18
Nc1cc(N)cc(C(=O)OCC(=O)Nc2cc(S(=O)(=O)N3CCCCC3)ccc2Cl)c1 | -6 | 0 | 0 | 31* | -18 | 0 | 18
Cc1cc(C)c2nc(NC(=O)c3cccc(S(=O)(=O)N4CCc5ccccc54)c3)sc2c1 | -3 | 1 | -2 | 44* | 3 | -1 | 0
C=C(C)[C@@H]1CCC2(C(=O)O)CC[C@]3(C)[C@H](CC[C@@H]4[C@@]5(C)CCC(=O)C(C)(C)[C@@H]5CC[C@]43C)[C@@H]12 (stereo not given in full) | -3 | -2 | -3 | 48* | -1 | 1 | 21
Cc1ccc(OC(C)C(=O)Nc2ccc(S(=O)(=O)Nc3nccs3)cc2)cc1 (stereo not given) | -3 | 3 | 0 | 3 | -18 | -1 | x
COc1ccccc1OCCC(=O)O | -4 | 6 | -6 | -2 | -14 | 1 | x
Cc1ccc(NC(=O)COC(=O)C2CCN(c3ccc(C(F)(F)F)cn3)CC2)cc1C | -1 | 5 | -2 | -7 | -9 | -2 | x
C=C(C)CN(CC)c1nc(N)c2c(N)nc3c(c2c1C#N)CC(=O)N3C12CC3CC(CC(C3)C1)C2 | -2 | 4 | -4 | 35* | -29 | 0 | 15
COc1ccc(NC(=O)CSc2ccc3c4c(cccc24)C(=O)c2ccccc2-3)cc1 | -1 | 2 | -1 | 33* | -14 | -1 | 2
Cc1c(N=C2N=C(NC(=O)NC(C)(C)C)c3ccccc32)c(=O)n(-c2ccccc2)n1C | -4 | 3 | -8 | 7 | -3 | 0 | x
SMILES | bovine MsrA act | NR2E3 ag-1 | GalR3 antagonist | NadD block | NR2E3 ag-2 | MsrA inhibitor | NadD inh conf
COc1ccc(-n2c(C)c(C(C)=O)c(C(C)=O)c2C)cc1 | -1 | 4 | -4 | 1 | -12 | 0 | x
COn1c(-c2ccc(Cl)cc2)nc2ccc(Cl)cc21 | -2 | 0 | -7 | 3 | -39 | 1 | x
O=C(Cc1csc(Nc2nc(=S)[nH]c3ccccc23)n1)N1CCN(c2cccc(C(F)(F)F)c2)CC1 | -5 | -1 | 4 | 33* | -17 | 1 | 8
CS(=O)(=O)c1ccc2nc(NC(=O)C3COc4ccccc4O3)sc2c1 (stereo not given) | -10 | 2 | -7 | -1 | -46 | 1 | x
COc1ccccc1CNC(=O)/C=C/c1ccc(Br)o1 | 2 | -1 | 4 | 32* | -29 | 0 | 30
Cc1ccccc1COc1ccc(/C(O)=C2/C(=O)C(=O)N(CCCn3ccnc3)C2c2ccco2)cc1 (stereo not given) | -5 | 10 | -5 | 31* | -92 | 0 | 53*
CCOC(=O)Cc1c(C)nc2cc(C)nn2c1C | -2 | 3 | 3 | -4 | -13 | -1 | x
Clc1ccc(C(Cn2ccnc2)OCc2c(Cl)cccc2Cl)c(Cl)c1 (stereo not given) | -2 | 1 | -5 | 33* | -10 | 1 | 21
CCCN(C)C[C@H]1Oc2cc(C#Cc3ccc(F)cc3)ccc2S(=O)(=O)N([C@H](C)CO)C[C@@H]1C | -10 | x | 1 | -2 | -28 | 0 | x
Cc1nonc1NC(=O)CSc1nc2cc(Cl)ccc2c2c1CCCC2 | -4 | 1 | x | 30* | 9 | x | 12
Cc1n[nH]c(=O)nc1Nc1ccc(O)cc1 | -1 | 2 | -8 | 1 | -14 | 1 | x
O=S(Cc1cc(Sc2ccccc2)nc(-c2ccccc2)n1)c1ccccc1 (stereo not given) | -1 | 6 | -1 | -2 | -49 | -1 | x
Nc1nonc1-c1nc2ccccc2n1CC(=O)N/N=C\c1ccc(-c2ccc(Cl)cc2)o1 | -11 | -1 | -5 | 42* | -6 | 1 | 9
C#CCOCCOCCOCCNc1nc(N2CCN(C(=O)C([C@@H](C)CC)n3cc(C(N)CO)nn3)CC2)nc(N2CCN(C(=O)C([C@@H](C)CC)n3cc(C(N)COC(=O)C(F)(F)F)nn3)CC2)n1 (stereo not given in full) | x | 4 | -1 | x | x | -1 | x
N/C(=N\N=C\c1ccnc2ccccc12)SC1CC(=O)N(c2ccc(Br)cc2)C1=O (stereo not given) | -4 | -1 | -3 | 46* | -1 | -1 | 7
O=C(O)/C=C/C(=O)NC1CCS(=O)(=O)C1 (stereo not given) | -1 | 6 | -10 | 0 | 0 | 0 | x
Cc1ccccc1-c1nnnn1C1CCS(=O)(=O)C1 (stereo not given) | -3 | 0 | -4 | -1 | -10 | 0 | x
